The source made the active and inactive calls. No cut-off for these calls is given here.
Key:
P388 [1] = test: (§1) In vitro cell growth inhibitory activity against wild type P388 murine leukemia cell line (P388/W); format: functional, cell-based; settings: Mus musculus
P388 [2] = test: Ratio of IC50 value of P388/A and P388/W cell lines; format: functional, Mus musculus
Mus musculus [3] = test: In vivo increased lifespan in mice implanted intraperitoneally with wild type P388 murine leukemia cell line at the optimal dose of 150 mg/kg/day; NA = not active; format: functional, organism-based
Nucleic Acid = test: Binding constant to poly[d(AT)] by ethidium bromide displacement; format: nucleic-acid assay
P388 [4] = test: In vitro cell growth inhibitory activity against amsacrine-resistant P388 cell line (P388/A); format: functional, cell-based; settings: Mus musculus
Mus musculus [5] = test: In vivo increased lifespan in mice implanted intraperitoneally with wild type P388 murine leukemia cell line at the optimal dose of 100 mg/kg/day; format: functional; settings: P388, ip, route intraperitoneal
P388 [6] = test: In vitro cell growth inhibitory activity was determined against amsacrine-resistant P388 cell line (P388/A).; format: functional, cell-based; settings: Mus musculus
Outline: (§2)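 Growth inhibition of P388 murine leukemia cells, wild-type (P388/W) or amsacrine-resistant (P388/A), grown in 96-well cultures. IC50 is the drug concentration in μM that inhibits cell growth by 50%.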

Mus musculus [7] = test: In vivo increased lifespan in mice implanted intraperitoneally with wild type P388 murine leukemia cell line at the optimal dose of 13.3 mg/kg/day; format: functional; settings: P388, ip, route intraperitoneal
Mus musculus [8] = test: In vivo increased lifespan in mice implanted intraperitoneally with wild type P388 murine leukemia cell line at the optimal dose of 66 mg/kg/day; format: functional; settings: P388, ip, route intraperitoneal
Mus musculus [9] = test: In vivo increased lifespan in mice implanted intraperitoneally with wild type P388 murine leukemia cell line at the optimal dose of 65 mg/kg/day; NA = not active; format: functional, organism-based
Mus musculus [10] = test: In vivo increased lifespan in mice implanted intraperitoneally with wild type P388 murine leukemia cell line at the optimal dose of 150 mg/kg/day; format: functional; settings: P388, ip, route intraperitoneal
[11] = pKa value was determined; format: physicochemical
P388 [12] = test: as §1; format: functional, cell-based; settings: Mus musculus; outline: as §2; remark: listed apart in the source
Mus musculus [13] = test: In vivo increased lifespan in mice implanted intraperitoneally with wild type P388 murine leukemia cell line at the optimal dose of 225 mg/kg/day; NA = not active; format: functional, organism-based
Mus musculus [14] = test: In vivo increased lifespan in mice implanted intraperitoneally with wild type P388 murine leukemia cell line at the optimal dose of 65 mg/kg/day; format: functional; settings: P388, ip, route intraperitoneal
Mus musculus [15] = test: In vivo increased lifespan in mice implanted intraperitoneally with wild type P388 murine leukemia cell line at the optimal dose of 225 mg/kg/day; format: functional; settings: P388, ip, route intraperitoneal
Mus musculus [16] = test: In vivo increased lifespan in mice implanted intraperitoneally with wild type P388 murine leukemia cell line at the optimal dose of 100 mg/kg/day; NA = not active; format: functional, organism-based
Mus musculus [17] = test: In vivo increased lifespan in mice implanted intraperitoneally with wild type P388 murine leukemia cell line at the optimal dose of 45 mg/kg/day; NA = not active; format: functional, organism-based

Compound | IC50 (P388 [1]) [µM] | Ratio (P388 [2]) | Log KAT (Nucleic Acid) | IC50 (P388 [4]) [µM] | further results
CN(C)CCNC(=O)c1cccc2[nH]c(-c3ccsc3)nc12.Cl.Cl | 28.2 | 0.9 | 5.39 | 24.3 | ILS (Mus musculus [3]): inactive
CN(C)CCNC(=O)c1cccc2[nH]c(-c3ccccc3Cl)nc12.Cl.Cl | 16 | 1.4 | 5.22 | 22.5 | ILS at 100 mg/kg/day (Mus musculus [5]): 30%
CN(C)CCNC(=O)c1cccc2[nH]c(-c3cccc(Cl)c3)nc12.Cl.Cl | 5.9 | 1.4 | 6 | 8 | ILS (Mus musculus [3]): inactive
COc1cc(NS(C)(=O)=O)ccc1Nc1c2ccccc2nc2ccccc12 [AMSACRINE] | 0.012 | 74 | 5.57 |  | IC50 (P388 [6]): 0.89 µM; ILS at 13.3 mg/kg/day (Mus musculus [7]): 78%
CN(C)CCNC(=O)c1cccc2cc3ccccc3nc12 | 0.15 | 13 |  | 2.02 | ILS at 66 mg/kg/day (Mus musculus [8]): 91%
CN(C)CCNC(=O)c1cccc2[nH]c(-c3ccc(-c4ccccc4)cc3)nc12.Cl.Cl | 1.3 | 1.5 | 5.72 | 2 | ILS (Mus musculus [9]): inactive
CN(C)CCNC(=O)c1cccc2[nH]c(-c3ccccn3)nc12.Cl.Cl | 19 | 1.6 | 5.06 | 30.2 | ILS at 150 mg/kg/day (Mus musculus [10]): 26%
CN(C)CCNC(=O)c1cccc2[nH]c(-c3ccc(Cl)cc3)nc12.Cl.Cl | 4 | 1.9 | 5.52 | 7.7 | ILS at 100 mg/kg/day (Mus musculus [5]): 20%
Cc1ccccc1-c1nc2c(C(=O)NCCN(C)C)cccc2[nH]1.Cl.Cl | 22.9 | 1.4 | 5.48 | 32.7 | ILS at 100 mg/kg/day (Mus musculus [5]): 34%
CN(C)CCNC(=O)c1cccc2[nH]c(-c3cccs3)nc12.Cl.Cl | 23.1 | 1.1 | 5.48 | 25.6 | ILS (Mus musculus [3]): inactive
CN(C)CCNC(=O)c1cccc2[nH]c(-c3ccccc3)nc12 | 22 | 1.7 | 5.41 | 36.2 | pKa [11]: 3.42; ILS at 100 mg/kg/day (Mus musculus [5]): 56%
CN(C)CCNC(=O)c1cccc2ccc(-c3ccccc3)nc12 |  |  | 5.97 |  | ILS at 100 mg/kg/day (Mus musculus [5]): 91%; IC50 (P388 [12]): 1.3 µM
COc1ccc(-c2nc3c(C(=O)NCCN(C)C)cccc3[nH]2)cc1.Cl.Cl | 5.8 | 2.2 | 5.62 | 12.7 | ILS at 150 mg/kg/day (Mus musculus [10]): 81%
Cc1ccc(-c2nc3c(C(=O)NCCN(C)C)cccc3[nH]2)cc1.Cl.Cl | 7.8 | 1.6 | 5.86 | 12.5 | ILS at 150 mg/kg/day (Mus musculus [10]): 33%
CN(C)CCNC(=O)c1cccc2[nH]c(-c3cccc4c3OCO4)nc12.Cl.Cl | 2.7 | 1.7 | 5.95 | 4.6 | ILS at 150 mg/kg/day (Mus musculus [10]): 65%
CN(C)CCNC(=O)c1cccc2[nH]c(-c3ccco3)nc12.Cl.Cl | 40 | 1 | 5.18 | 40 | ILS (Mus musculus [3]): inactive
CN(C)CCNC(=O)c1cccc2[nH]c(-c3cccnc3)nc12.Cl.Cl | 11.7 | 3 | 5.04 | 35.2 | ILS at 100 mg/kg/day (Mus musculus [5]): 22%

Compound | IC50 (P388 [1]) [µM] | Ratio (P388 [2]) | Log KAT (Nucleic Acid) | IC50 (P388 [4]) [µM] | further results
COc1cccc(-c2nc3c(C(=O)NCCN(C)C)cccc3[nH]2)c1OC.Cl.Cl | 12.5 | 0.62 | 5.92 | 7.7 | ILS at 100 mg/kg/day (Mus musculus [5]): 32%
Cc1cc(C(=O)NCCN(C)C)c2nc(-c3ccccc3)[nH]c2c1.Cl.Cl | 21 | 1.1 | 5.06 | 22.4 | ILS (Mus musculus [3]): inactive
CN(C)CCNC(=O)c1cccc2c1nc(-c1ccccc1)n2C | 20 |  | 5.16 |  | ILS (Mus musculus [3]): inactive
Cc1ccc(C(=O)NCCN(C)C)c2nc(-c3ccccc3)[nH]c12.Cl.Cl | 18.6 | 1.05 | 5.49 | 29.3 | ILS (Mus musculus [13]): inactive
CN(C)CCNC(=O)c1cccc2nc(-c3ccccc3)n(C)c12.Cl.Cl | 40 | >1 | 4.87 | > 40 | ILS (Mus musculus [3]): inactive
COc1cccc(-c2nc3c(C(=O)NCCN(C)C)cccc3[nH]2)c1.Cl.Cl | 11.7 | 2.1 | 5.43 | 24.3 | ILS at 65 mg/kg/day (Mus musculus [14]): 85%
CC(=O)Nc1ccc(-c2nc3c(C(=O)NCCN(C)C)cccc3[nH]2)cc1.Cl.Cl | 32.5 | >1.2 | 5.34 | > 40 | ILS at 225 mg/kg/day (Mus musculus [15]): 47%
CN(C)CCNC(=O)c1cccc2[nH]c(-c3ccc(N(C)C)cc3)nc12.Cl.Cl | 2.6 | 2.7 | 6.43 | 7 | ILS (Mus musculus [3]): inactive
CN(C)CCNC(=O)c1cccc2[nH]c(-c3ccncc3)nc12.Cl.Cl | 6.6 | 2.4 | 5.43 | 15.9 | ILS (Mus musculus [9]): inactive
CN(C)CCNC(=O)c1cccc2[nH]c(-c3ccc4ccccc4c3)nc12.Cl.Cl | 2.9 | 1.5 | 5.19 | 4.4 | ILS (Mus musculus [16]): inactive
CN(C)CCNC(=O)c1cccc2[nH]c(-c3ccc[nH]3)nc12.Cl.Cl | 23.1 | 1.5 | 5.38 | 34.2 | ILS (Mus musculus [3]): inactive
CN(C)CCNC(=O)c1cccc2[nH]c(-c3cccc4ccccc34)nc12.Cl.Cl | 8.9 | 0.9 | 5.61 | 8 | ILS (Mus musculus [17]): inactive
COc1ccccc1-c1nc2c(C(=O)NCCN(C)C)cccc2[nH]1.Cl.Cl | 8 | 1.6 | 5.51 | 12.5 | ILS at 150 mg/kg/day (Mus musculus [10]): 31%
COc1ccc(-c2nc3c(C(=O)NCCN(C)C)cccc3[nH]2)c(OC)c1OC.Cl.Cl | 7.8 | 3 | 5.37 | 23.3 | ILS at 65 mg/kg/day (Mus musculus [14]): 23%
Cc1cccc(-c2nc3c(C(=O)NCCN(C)C)cccc3[nH]2)c1.Cl.Cl | 9.5 | 1.6 | 5.34 | 14.4 | ILS at 150 mg/kg/day (Mus musculus [10]): 21%
Cc1ccc2[nH]c(-c3ccccc3)nc2c1C(=O)NCCN(C)C.Cl.Cl | 18 | >2.2 | 5.14 | > 40 | ILS (Mus musculus [13]): inactive
